Source: ChEMBL document CHEMBL5331144, “Design, Synthesis, and Biological Evaluation of 2-Hydroxy-4-phenylthiophene-3-carbonitrile as PD-L1 Antagonist and Its Comparison to Available Small Molecular PD-L1 Inhibitors” (J Med Chem, 2023)
Calls of active or inactive are those of the source. The rule behind the calls is not given here.

Assays:
[1] = biological target: Programmed cell death protein 1/Programmed cell death 1 ligand 1 (Homo sapiens) (UniProt Q15116+Q9NZQ7); assay: Inhibition of human PD-1/PD-L1 interaction assessed as induction of PD-L1 dimerization at 1:1 molar ratio by 1H-15N HMQC NMR analysis; format: protein-complex assay
Summary of the method: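 Recombinant human PD-L1 (residues 18–134), expressed in E. coli BL21(DE3), refolded and purified by SEC in PBS pH 7.4. 1D and 2D NMR spectra recorded for apo protein and with ligand at 1:1 molar ratio.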

Jurkat = assay: Cytotoxicity against human Jurkat T cells overexpressing PD-1 with luciferase reporter under the control of NFAT promoter at higher concentration incubated for 48 hrs by redox dye mix based analysis; format: toxicity, cell-based
Summary of the method: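 Jurkat PD-1 effector cells (PD-1 overexpressing, luciferase reporter under NFAT promoter), 5000 cells/well, grown in RPMI 1640 with 10% FBS and 2 mM L-glutamine. Exposed 48 h to increasing compound concentrations, with DMSO held constant; DMSO alone as control. Values are mean ± SD of at least three independent experiments.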

[2] = Ex vivo biodistribution in formalin fixed paraffin embedded tumor of human ES2 cells expressing PD-L1 by immunohistochemistry staining based analysis relative to control; format: ADME, Neoplasm; settings: es-2
Summary of the method: (§1)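 FFPE xenograft tumours (ES2 or H358, PD-L1+/– knockout pairs) cut to 4 μm, deparaffinized at 60 °C with xylene, rehydrated, citrate pH 6.0 heat retrieval. Autoradiography: 30 min incubation with freshly formulated 18F-tracer at 0.2 MBq/mL, washed with cold PBS and water, dried, phosphor-plate exposure and quantification. Adjacent sections stained by IHC with anti-PD-L1 (5 μg/mL, clone 28-8, 60 min), DAB, hematoxylin counterstain.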

[3] = Ex vivo drug localization in peripheral part of formalin fixed paraffin embedded tumor of human NCI-H358 cells expressing PD-L1 by immunohistochemistry staining based analysis; format: ADME, tissue-based, Neoplasm; summary of the method: as §1
[4] = Ex vivo biodistribution in snap-frozen human tonsils overexpressing PD-L1 by autoradiography; format: ADME, Tonsil
Summary of the method: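 Snap-frozen human tonsil sections, 10 min cold acetone, then 30 min incubation with freshly formulated 18F-tracer at 0.2 MBq/mL. Washed twice with cold PBS and once with water, dried, exposed to phosphor plates and quantified by phosphor imaging.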

[5] = Ex vivo biodistribution in formalin fixed paraffin embedded tumor of human NCI-H358 cells expressing PD-L1 by immunohistochemistry staining based analysis relative to control; format: ADME, Neoplasm; summary of the method: as §1

Row | SMILES | inhibition [1] | Activity (Jurkat) | Drug uptake [2] | Drug uptake [3] | Drug uptake [4] | Drug uptake [5]
1 | Cc1c(COc2cc(OCc3cccc(C#N)c3)c(CN3C[C@H](O)C[C@@H]3C(=O)O)cc2Cl)cccc1-c1ccc2c(c1)OCCO2 | Active | Toxic |  |  |  | 
2 | N#Cc1c(-c2ccc([18F])cc2)csc1OCc1ccc(CN)cc1 |  |  | Not Active | Active | Active | 40%
3 | Cc1c(COc2cc(OCc3cccc(C#N)c3)c(CN3C[C@@H](F)C[C@@H]3C(=O)O)cc2Cl)cccc1-c1ccc2c(c1)OCCO2 |  | Toxic |  |  |  | 
4 | N#Cc1c(-c2ccc(F)cc2)csc1OCc1ccc(CN)cc1 | Active | Toxic |  |  |  | 
5 | Cc1c(COc2cc(OCc3cccc(C#N)c3)c(CN3C[C@@H]([18F])C[C@@H]3C(=O)O)cc2Cl)cccc1-c1ccc2c(c1)OCCO2 |  |  |  | Active | Active | 40%
